ChEMBL document CHEMBL2407075, “Sulphonamido-quinoxalines: search for anticancer agent” (Eur J Med Chem, 2013)

Key:
Format in all cases: functional
NCI-H460 = experiment: Growth inhibition of human NCI-H460 cells assessed as cell growth at 10^-4 M after 48 hrs by sulforhodamine B assay; settings: NCI-H460, 48 h, read-out: Activity
SK-MEL-2 = experiment: Growth inhibition of human SK-MEL-2 cells assessed as cell growth at 10^-8 M after 48 hrs by sulforhodamine B assay; settings: SK-MEL-2, 48 h, read-out: Activity
TK-10 [1] = experiment: Growth inhibition of human TK10 cells assessed as cell growth at 10^-8 M after 48 hrs by sulforhodamine B assay; settings: TK-10, 48 h, read-out: Activity
SNB-19 = experiment: Growth inhibition of human SNB19 cells assessed as cell growth at 10^-7 M after 48 hrs by sulforhodamine B assay; settings: SNB-19, 48 h, read-out: Activity
KM12 [2] = experiment: Growth inhibition of human KM12 cells after 48 hrs by sulforhodamine B assay; settings: KM12, 48 h; for CC50: read-out: LC50 (the source's name)
Method in brief: (§1)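 Adherent cells in RPMI 1640 with 5% FBS and 2 mM L-glutamine were plated at 5000–40,000 cells/well and grown 24 h. Five concentrations (0.01–100 µM, DMSO stock) were added for 48 h at 37 °C. Cells were fixed with cold TCA (10% final) and stained with SRB, read at 515 nm. GI50 came from log concentration–growth curves against time-zero and control plates.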

NCI-H522 = experiment: Growth inhibition of human NCI-H522 cells assessed as cell growth at 10^-5 M after 48 hrs by sulforhodamine B assay; settings: NCI-H522, 48 h, read-out: Activity
DU-145 [3] = experiment: Growth inhibition of human DU145 cells assessed as cell growth at 10^-6 M after 48 hrs by sulforhodamine B assay; settings: DU-145, 48 h, read-out: Activity
Method in brief: (§2)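 Five-dose NCI-60 run (0.01, 0.1, 1, 10 and 100 µM, as 10-fold dilutions from a DMSO stock made at 400× the top final level). Cells were grown in RPMI 1640 with 5% FBS and 2 mM glutamine and plated for 24 h. They were then exposed for 48 h at 37 °C and 5% CO2. TCA fixation was followed by SRB staining with A515 read-out. Percent growth was taken relative to time-zero and control plates.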

Malme-3M = experiment: Growth inhibition of human MALME-3M cells assessed as cell growth at 10^-4 M after 48 hrs by sulforhodamine B assay; settings: read-out: Activity
BT-549 = experiment: Growth inhibition of human BT549 cells assessed as cell growth at 10^-4 M after 48 hrs by sulforhodamine B assay; settings: BT-549, 48 h, read-out: Activity; method in brief: as §2
LOX IMVI [4] = experiment: Growth inhibition of human LOXIMVI cells assessed as cell growth at 10^-8 M after 48 hrs by sulforhodamine B assay; settings: read-out: Activity
A498 = experiment: Growth inhibition of human A498 cells assessed as cell growth at 10^-8 M after 48 hrs by sulforhodamine B assay; settings: A498, 48 h, read-out: Activity; method in brief: as §2
SK-MEL-28 [5] = experiment: Growth inhibition of human SK-MEL-28 cells assessed as cell growth at 10^-8 M after 48 hrs by sulforhodamine B assay; settings: SK-MEL-28, 48 h, read-out: Activity
SF-295 = experiment: Growth inhibition of human SF295 cells assessed as cell growth at 10^-4 M after 48 hrs by sulforhodamine B assay; settings: SF-295, 48 h, read-out: Activity
HCT-15 = experiment: Growth inhibition of human HCT15 cells after 48 hrs by sulforhodamine B assay; settings: HCT-15, 48 h; for CC50: read-out: LC50 (the source's name); method in brief: as §1
ACHN = experiment: Growth inhibition of human ACHN cells after 48 hrs by sulforhodamine B assay; settings: for CC50: read-out: LC50 (the source's name); method in brief: as §1
M14 = experiment: Growth inhibition of human M14 cells assessed as cell growth at 10^-7 M after 48 hrs by sulforhodamine B assay; settings: M14, 48 h, read-out: Activity
TK-10 [6] = experiment: Growth inhibition of human TK10 cells assessed as cell growth at 10^-4 M after 48 hrs by sulforhodamine B assay; settings: TK-10, 48 h, read-out: Activity
T47D [7] = experiment: Growth inhibition of human T47D cells assessed as cell growth at 10^-7 M after 48 hrs by sulforhodamine B assay; settings: read-out: Activity
DU-145 [8] = experiment: Growth inhibition of human DU145 cells assessed as cell growth at 10^-7 M after 48 hrs by sulforhodamine B assay; settings: DU-145, 48 h, read-out: Activity; method in brief: as §2
SW-620 = experiment: Growth inhibition of human SW620 cells assessed as cell growth at 10^-4 M after 48 hrs by sulforhodamine B assay; settings: SW-620, 48 h, read-out: Activity
OVCAR-3 = experiment: Growth inhibition of human OVCAR3 cells assessed as cell growth at 10^-7 M after 48 hrs by sulforhodamine B assay; settings: OVCAR-3, 48 h, read-out: Activity
UACC-257 [9] = experiment: Growth inhibition of human UACC257 cells assessed as cell growth at 10^-8 M after 48 hrs by sulforhodamine B assay; settings: UACC-257, 48 h, read-out: Activity
KM12 [10] = experiment: Growth inhibition of human KM12 cells assessed as cell growth at 10^-7 M after 48 hrs by sulforhodamine B assay; settings: KM12, 48 h, read-out: Activity
T47D [11] = experiment: Growth inhibition of human T47D cells assessed as cell growth at 10^-8 M after 48 hrs by sulforhodamine B assay; settings: read-out: Activity
[12] = Growth inhibition of human EKVX cells after 48 hrs by sulforhodamine B assay; settings: for CC50: read-out: LC50 (the source's name); method in brief: as §1
SK-MEL-28 [13] = experiment: Growth inhibition of human SK-MEL-28 cells assessed as cell growth at 10^-6 M after 48 hrs by sulforhodamine B assay; settings: SK-MEL-28, 48 h, read-out: Activity
UACC-257 [14] = experiment: Growth inhibition of human UACC257 cells assessed as cell growth at 10^-6 M after 48 hrs by sulforhodamine B assay; settings: UACC-257, 48 h, read-out: Activity
OVCAR-4 = experiment: Growth inhibition of human OVCAR4 cells after 48 hrs by sulforhodamine B assay; settings: OVCAR-4, 48 h; for CC50: read-out: LC50 (the source's name)
Method in brief: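 Five-dose NCI 60 screen at 0.01, 0.1, 1, 10 and 100 µM, 48 h exposure after 24 h preincubation, in RPMI 1640 with 5% FBS and 2 mM glutamine. Fixed with TCA (10% final for adherent cells, 16% for suspension cells), stained with SRB, A515 read. Percent growth uses time-zero (Tz), control and treated plates. GI50, TGI and LC50 are read from the dose-response curves.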

PC-3 = experiment: Growth inhibition of human PC3 cells assessed as cell growth at 10^-7 M after 48 hrs by sulforhodamine B assay; settings: PC-3, 48 h, read-out: Activity
LOX IMVI [15] = experiment: Growth inhibition of human LOXIMVI cells assessed as cell growth at 10^-5 M after 48 hrs by sulforhodamine B assay; settings: read-out: Activity
[16] = Growth inhibition of human HCC2998 cells after 48 hrs by sulforhodamine B assay; settings: HCC 2998, 48 h; for CC50: read-out: LC50 (the source's name); method in brief: as §1
786-0 = experiment: Growth inhibition of human 786-0 cells assessed as cell growth at 10^-8 M after 48 hrs by sulforhodamine B assay; settings: 786-0, 48 h, read-out: Activity; method in brief: as §2

O=S(=O)(Nc1ccc(Cl)cc1)c1ccc2nc(-c3ccccc3)c(-c3ccccc3)nc2c1
growth at 100 µM (NCI-H460): 68% | growth at 0.01 µM (SK-MEL-2): 93% | growth at 0.01 µM (TK-10 [1]): 90% | growth at 0.1 µM (SNB-19): 96% | TGI (KM12 [2]): > 100 µM | CC50 (KM12 [2]): > 100 µM | growth at 10 µM (NCI-H522): -34% | growth at 1 µM (DU-145 [3]): 93% | growth at 100 µM (Malme-3M): 108% | growth at 100 µM (BT-549): 61% | growth at 0.01 µM (LOX IMVI [4]): 99% | growth at 0.01 µM (A498): 75% | growth at 0.01 µM (SK-MEL-28 [5]): 97% | growth at 100 µM (SF-295): 77% | TGI (HCT-15): > 100 µM | CC50 (HCT-15): > 100 µM | TGI (ACHN): > 100 µM | CC50 (ACHN): > 100 µM | growth at 0.1 µM (M14): 85% | growth at 100 µM (TK-10 [6]): 86% | growth at 0.1 µM (T47D [7]): 90% | growth at 0.1 µM (DU-145 [8]): 99% | growth at 100 µM (SW-620): 70% | growth at 0.1 µM (OVCAR-3): 97% | growth at 0.01 µM (UACC-257 [9]): 94% | growth at 0.1 µM (KM12 [10]): 94% | growth at 0.01 µM (T47D [11]): 95% | CC50 [12]: > 100 µM | growth at 1 µM (SK-MEL-28 [13]): 91% | growth at 1 µM (UACC-257 [14]): 84% | TGI (OVCAR-4): > 100 µM | CC50 (OVCAR-4): > 100 µM | growth at 0.1 µM (PC-3): 92% | growth at 10 µM (LOX IMVI [15]): 3% | TGI [16]: > 100 µM | CC50 [16]: > 100 µM | growth at 0.01 µM (786-0): 97%

O=S(=O)(Nc1ccccn1)c1ccc2nc(-c3ccccc3)c(-c3ccccc3)nc2c1
growth at 100 µM (NCI-H460): 65% | growth at 0.01 µM (SK-MEL-2): 99% | growth at 0.01 µM (TK-10 [1]): 92% | growth at 0.1 µM (SNB-19): 93% | TGI (KM12 [2]): > 100 µM | CC50 (KM12 [2]): > 100 µM | growth at 10 µM (NCI-H522): -42% | growth at 1 µM (DU-145 [3]): 95% | growth at 100 µM (Malme-3M): 97% | growth at 100 µM (BT-549): 49% | growth at 0.01 µM (LOX IMVI [4]): 97% | growth at 0.01 µM (A498): 88% | growth at 0.01 µM (SK-MEL-28 [5]): 101% | growth at 100 µM (SF-295): 40% | TGI (HCT-15): > 100 µM | CC50 (HCT-15): > 100 µM | TGI (ACHN): > 100 µM | CC50 (ACHN): > 100 µM | growth at 0.1 µM (M14): 89% | growth at 100 µM (TK-10 [6]): 54% | growth at 0.1 µM (T47D [7]): 85% | growth at 0.1 µM (DU-145 [8]): 99% | growth at 100 µM (SW-620): 59% | growth at 0.1 µM (OVCAR-3): 92% | growth at 0.01 µM (UACC-257 [9]): 96% | growth at 0.1 µM (KM12 [10]): 99% | growth at 0.01 µM (T47D [11]): 95% | GI50 [12]: 2.69 µM | TGI [12]: > 100 µM | CC50 [12]: > 100 µM | growth at 1 µM (SK-MEL-28 [13]): 96% | growth at 1 µM (UACC-257 [14]): 81% | GI50 (OVCAR-4): 2.79 µM | TGI (OVCAR-4): > 100 µM | CC50 (OVCAR-4): > 100 µM | growth at 0.1 µM (PC-3): 93% | growth at 10 µM (LOX IMVI [15]): -93% | CC50 [16]: > 100 µM | growth at 0.01 µM (786-0): 100%
